For assay [1], the system named is OVXF1023 cell line. The assay is described as follows: In vitro cytotoxicity against human tumor xenograft OVXF1023 ovarian adenocarcinoma. It is filed as functional. Put shortly: (§1)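 Double-layer soft-agar clonogenic assay. Tumor cells come from human tumor xenografts serially passaged in nude mice. Cells are dispersed with collagenase 0.05%, DNase 0.07% and hyaluronidase 0.1% (37 °C, 30 min), sieved, and viability is checked by trypan blue. 20 000–200 000 cells go in 0.4% agar over a 0.7% agar base in IMDM with 20% FCS. Drug is overlaid continuously for at least 1 week.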
(In general: Xenograft models place foreign cells or tissue in a host animal.)

The subject of assay [2] is panel of six human tumor xenografts (Homo sapiens). The assay is described as follows: In vitro cytotoxicity in six human tumor xenografts.
Assay [3] is described as follows: In vitro cytotoxic effect in 2 of 6 human tumor xenografts, LXFE and RXF. Conditions: in the assay text read “LXFL” for “LXFE”. It is filed as functional. Put shortly:
as §1

In assay [4] the test system is LXFS538. Put plainly: In vitro cytotoxicity against human tumor xenograft LXFS 538 small cell lung carcinoma. In kind it is functional. Put shortly: as §1
In assay [5] the test system is RXF 423. The assay is described as follows: In vitro cytotoxicity against human tumor xenograft RXF 423 renal cancer. It is filed as functional. Put shortly:
as §1

Assay [6] deals with T1, M-phase inducer phosphatase 1 (Homo sapiens, UniProt P30304).
T1 sequence (P30304 whole entry): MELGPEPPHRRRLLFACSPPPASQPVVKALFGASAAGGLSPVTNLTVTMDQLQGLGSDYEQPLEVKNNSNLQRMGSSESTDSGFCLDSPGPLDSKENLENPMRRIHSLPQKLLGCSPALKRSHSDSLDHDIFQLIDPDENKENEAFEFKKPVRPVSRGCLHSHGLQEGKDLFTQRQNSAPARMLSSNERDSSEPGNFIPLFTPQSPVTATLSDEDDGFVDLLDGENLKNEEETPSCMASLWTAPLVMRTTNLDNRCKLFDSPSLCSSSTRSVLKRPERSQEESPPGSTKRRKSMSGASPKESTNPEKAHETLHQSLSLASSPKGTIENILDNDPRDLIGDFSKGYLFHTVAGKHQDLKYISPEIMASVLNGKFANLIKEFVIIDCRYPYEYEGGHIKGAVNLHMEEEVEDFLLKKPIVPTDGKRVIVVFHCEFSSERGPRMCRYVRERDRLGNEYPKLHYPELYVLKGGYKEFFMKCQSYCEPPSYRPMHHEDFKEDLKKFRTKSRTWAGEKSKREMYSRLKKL
The assay is described as follows: Inhibition of Cell division cycle 25 (Cdc25) phosphatase. Put shortly:
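Enzyme is GST-human cdc25A fusion expressed in E. coli and purified on glutathione-agarose. Enzyme and DTT in Tris buffer are preincubated 15 min at 37 °C. The reaction starts with p-nitrophenyl phosphate (500 mM stock) and runs 60 min at 37 °C. Absorbance is read at 405 nm, and the no-enzyme blank is subtracted.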

Assay [7] concerns LXFL 529. The assay is described as follows: In vitro cytotoxicity against human tumor xenograft LXFL 529 Nonsmall cell lung carcinoma. In kind it is functional. Put shortly: as §1
Assay [8] has as its system CXF1103. The assay is described as follows: In vitro cytotoxicity against human tumor xenograft CXF 1103 colorectal adenocarcinoma. In kind it is functional. Put shortly:
as §1

In assay [9] the test system is MEXF989. The assay is described as follows: In vitro cytotoxicity against human tumor xenograft MEXF 989 melanoma. In kind it is functional. Put shortly:
as §1

The subject of assay [10] is LXFL 529/ LXFS 538. The assay is described as follows: In vitro cytotoxicity in nonsmall cell lung carcinoma cell line LXFL 529 and small cell lung carcinoma cell line LXFS 538 human tumor xenografts. In kind it is functional. Put shortly:
as §1

A short description of assay [11]: In vitro cytotoxic effect in 1 of 6 human tumor xenografts, LXFS. It is filed as functional. Put shortly: as §1
Assay [12] can be described thus: In vitro cytotoxic effect in 0 of 6 human tumor xenografts. It is filed as functional. Put shortly:
as §1

Assay [13] in a line: In vitro cytotoxic effect in 2 of 6 human tumor xenografts, LXFS and RXF. In kind it is functional. Put shortly: as §1
The nature of assay [14]: In vitro cytotoxic effect in 2 of 6 human tumor xenografts, LXFL and LXFS. It is filed as functional. Put shortly: as §1
The nature of assay [15]: In vitro cytotoxic effect in 1 of 6 human tumor xenografts, RXF. In kind it is functional. Put shortly: as §1
Assay [16] is described as follows: In vitro cytotoxic effect in 3 of 6 human tumor xenografts, LXFS, MEXF and RXF. It is filed as functional. Put shortly:
as §1

The target in assay [17] is Cyclin-dependent kinase 1 (starfish). The assay is described as follows: Inhibition of Cell division cycle 2 (cdc2) kinase.
Assay [18] can be described thus: In vitro cytotoxic effect in 4 of 6 human tumor xenografts, LXFL, LXFS, MEXF and OVXF. In kind it is functional. Put shortly:
as §1

In brackets after ≈: the same amount, converted by molar mass. Activity calls are given as the source filed them. The calls are words filed in the database; no cut-off is given here.

Regarding `CCCCCCCCCCCCCCCCOP(=O)([O-])OCC[N+](C)(C)C` [MILTEFOSINE], the IC70 in assay [1] is above 10 µg/mL; in assay [4] it was above 10 µg/mL; in assay [5] it was 2.75 µg/mL (≈ 6.76 µM); in [7] it was 9.57 µg/mL (≈ 23.5 µM); in assay [8], above 10 µg/mL; in assay [9], above 10 µg/mL. For the same molecule, the “Mean IC70” value in assay [2] came to 8 µg/mL. The Cytotoxicity result in [3] is “Weak activity”. The molecule further returned an IC50 in [6] of 25 µM.
Consider `CCCCCCCCCCCCOCCOP(=O)([O-])OCC[N+]1(C)CCOCC1`, for which the “Mean IC70” value in assay [10] was above 10 µg/mL. The Cytotoxicity entry in assay [11] is “Weak activity”. This molecule also yielded an IC50 in assay [6] of 610 µM.
Turning to `CCCCCCCCCCCCOP(=O)([O-])OCC[N+]1(C)CCOCC1`, the “Mean IC70” value in assay [2] is above 10 µg/mL. This molecule also had an IC50 in [6] of 500 µM. In addition, the NA entry in [12] is “inactive”.
`CCCCCCCCCCCCCCOCCOP(=O)([O-])OCC[N+]1(C)CCCCC1`: the “Mean IC70” value in assay [10] is above 10 µg/mL. Also, in assay [11], the Cytotoxicity result is “Weak activity”. The molecule further registered an IC50 in assay [6] of 300 µM.
Consider `CCCCCCCCCCCCCCOCCOP(=O)([O-])OCC[N+]1(C)CCOCC1`, for which the IC70 in assay [1] is above 10 µg/mL; in assay [4], 5.85 µg/mL (≈ 12.6 µM); in assay [5], 6.74 µg/mL (≈ 14.5 µM); in assay [7], 10 µg/mL (≈ 21.5 µM); in [8], above 10 µg/mL; in [9], above 10 µg/mL. Besides, the “Mean IC70” value in [10] turned out to be 8.6 µg/mL. Moreover, the IC50 in assay [6] came out at 380 µM. In addition, the Cytotoxicity result in assay [13] was “Weak activity”.
On to `CCCCCCCCCCCCCCCCOCCOP(=O)([O-])OCC[N+]1(C)CCCCC1`, for which the IC70 in assay [1] is above 10 µg/mL; in [4], 4.54 µg/mL (≈ 9.23 µM); in assay [5], 10 µg/mL (≈ 20.3 µM); in assay [7], 5.38 µg/mL (≈ 10.9 µM); in assay [8], above 10 µg/mL; in assay [9], above 10 µg/mL. In addition, the Cytotoxicity result in assay [14] is “Weak activity”. Besides, the “Mean IC70” value in assay [10] was found to be 7.9 µg/mL. In [6], this molecule had an IC50 of 100 µM.
For `CCCCCCCCCCCCCCOP(=O)([O-])OCC[N+]1(C)CCOCC1`, in assay [2], the “Mean IC70” value is above 10 µg/mL. The same molecule returned a 50% inhibitory concentration (IC50) in [6] of 290 µM. Also, the Cytotoxicity result in assay [15] was “Weak activity”.
Take `CCCCCCCCCCCCCCCCOCCOP(=O)([O-])OCC[N+]1(C)CCOCC1`: the IC70 in [1] is above 10 µg/mL; in [4], 5.12 µg/mL (≈ 10.4 µM); in assay [5], 4.76 µg/mL (≈ 9.64 µM); in assay [7], 10.4 µg/mL (≈ 21 µM); in assay [8] it was above 10 µg/mL; in assay [9] it was 8.76 µg/mL (≈ 17.7 µM). In [10], the “Mean IC70” value turned out to be 7.8 µg/mL. The molecule further came in with an IC50 in [6] of 1000 µM. Moreover, the Cytotoxicity result in assay [16] was “Weak activity”.
As to `CCCCCCCCCCCCCCOP(=O)([O-])OCC[N+]1(C)CCCCC1`, the IC50 in assay [17] was above 1 mM; in [6] it was 490 µM. Moreover, the “Mean IC70” value in assay [2] is above 10 µg/mL. In addition, in [12], the NA entry is “inactive”.
On to `CCCCCCCCCCCCCCCCOP(=O)([O-])OCC[N+]1(C)CCOCC1`, for which the “Mean IC70” value in assay [2] was above 10 µg/mL. This molecule also gave an IC50 in [6] of 40 µM. Besides, the Cytotoxicity entry in assay [15] is “Weak activity”.
Take `CCCCCCCCCCCCCCCCOP(=O)([O-])OCC[N+]1(C)CCCCC1`: the IC70 in assay [1] is 7.8 µg/mL (≈ 17.4 µM); in assay [4] it was 1.9 µg/mL (≈ 4.23 µM); in [5], 10 µg/mL (≈ 22.3 µM); in assay [7], 4.33 µg/mL (≈ 9.67 µM); in assay [8], above 10 µg/mL; in assay [9], 4.64 µg/mL (≈ 10.4 µM). Also, the Cytotoxicity entry in assay [18] was “Weak activity”. In addition, the “Mean IC70” value in [2] stood at 5.6 µg/mL. Moreover, the IC50 in assay [6] was 460 µM.
For the molecule `CCCCCCCCCCCCOP(=O)([O-])OCC[N+]1(C)CCCCC1`, the “Mean IC70” value in [2] is above 10 µg/mL. The Cytotoxicity entry in assay [11] was “Weak activity”. Besides, the IC50 in assay [6] was above 1000 µM.

For orientation: IC70 means the concentration at which the effect reaches the 70% level. One may read the IC50 as the point on the concentration scale where inhibition reaches its midpoint. Read a low IC50 as greater potency in that assay.

Values taken from ChEMBL document CHEMBL1129359, “Alkyl and alkoxyethyl antineoplastic phospholipids” (J Med Chem, 1996).
